Data set [1] addresses Mitogen-activated protein kinase 10 (Homo sapiens, UniProt P53779). Kind of data set: Inhibition of recombinant 6x-His-tagged JNK3 (39 to 402 residues) (unknown origin) expressed in Escherichia coli BL21(DE3) assessed as reduction in ATF2 phosphorylation measured after 50 mins by ELISA. For orientation: In an ELISA, binding on a coated surface is turned into a signal by an enzyme label.

The target in data set [2] is Mitogen-activated protein kinase 14 (Homo sapiens, UniProt Q16539). Kind of data set: Inhibition of GST-His tagged human p38alpha expressed in Escherichia coli assessed as reduction in ATF2 phosphorylation measured after 60 mins by ELISA. The procedure, abridged:
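ELISA kinase assays run in parallel for JNK3 and p38α, with 60 min incubation. IC50 values are the mean of three experiments.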

For data set [3], the target named is Casein kinase I isoform delta (Homo sapiens) (UniProt P48730). The experiment in a line: Inhibition of CK1 delta (unknown origin) assessed as residual activity at 0.5 uM. The procedure, abridged:
(§1)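 Each inhibitor is tested at a single concentration, 1 µM or 0.5 µM depending on the compound. Results are reported as residual kinase activity.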

Data set [4] is described as follows: Drug metabolism in human liver microsomes at 100 uM preincubated with NADPH regenerating system for 5 mins followed by addition of liver microsomes measured after 180 mins by LC-MS analysis. The following applies: read-out: Drug metabolism. Format: ADME, microsome. Background: Liver microsomes are vesicles of endoplasmic reticulum, rich in cytochrome P450 enzymes.

The target of data set [5] is Angiopoietin-1 receptor (Homo sapiens) (UniProt Q02763). The experiment in a line: Inhibition of human wild type C-terminal GST-His-tagged TIE2 expressed in Sf9 cells assessed as residual activity at 0.5 uM relative to control. The procedure, abridged:
as §1

Data set [6] is described as follows: Glutathione reactivity at 10 uM after 54 mins in presence of 5 mM GSH by HPLC method. The procedure, abridged: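 Test compound (10 µM) is incubated with glutathione (5 mM) under conditions like those of the kinase activity assay (max. concentration 10 µM, 54 min, 37°C).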
For data set [7], the target named is MAP kinase-activated protein kinase 2 (Homo sapiens) (UniProt P49137). The experiment in a line: Inhibition of human MAPKAPK2 expressed in Sf9 cells assessed as residual activity at 0.5 uM relative to control. The procedure, abridged:
as §1

In data set [8] the test system is Mitogen-activated protein kinase 10 (Homo sapiens), P53779 [C154A]. Kind of data set: Covalent binding affinity to JNK3 C154A mutant (unknown origin) at 5 molar excess after 1 hr by LC-muESI-QTOF mass spectrometry. The procedure, abridged: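 Intact-protein mass spectrometry with a JNK3 mutant carrying Cys-154→Ala. Inhibitor is incubated with the protein. Unbound and reversibly bound ligand are removed by chromatography and by a high declustering potential before ionization. The protein is then analysed by LC-µESI-QTOF to look for a mass shift from a covalent adduct.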

Calls of active or inactive are those of the source. No cut-off for these calls is given here.

Sequence of Mitogen-activated protein kinase 14 (Q16539 whole entry): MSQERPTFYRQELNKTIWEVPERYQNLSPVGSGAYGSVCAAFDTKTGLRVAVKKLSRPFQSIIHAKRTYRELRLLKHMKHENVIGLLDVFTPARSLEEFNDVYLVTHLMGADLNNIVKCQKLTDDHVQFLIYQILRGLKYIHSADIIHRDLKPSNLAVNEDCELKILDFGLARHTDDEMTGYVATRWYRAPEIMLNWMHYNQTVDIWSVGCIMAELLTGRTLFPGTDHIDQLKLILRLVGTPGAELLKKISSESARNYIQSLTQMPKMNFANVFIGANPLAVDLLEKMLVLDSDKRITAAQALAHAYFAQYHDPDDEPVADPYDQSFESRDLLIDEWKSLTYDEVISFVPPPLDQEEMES
Sequence of Mitogen-activated protein kinase 10 (P53779 whole entry, the tested form may be a part): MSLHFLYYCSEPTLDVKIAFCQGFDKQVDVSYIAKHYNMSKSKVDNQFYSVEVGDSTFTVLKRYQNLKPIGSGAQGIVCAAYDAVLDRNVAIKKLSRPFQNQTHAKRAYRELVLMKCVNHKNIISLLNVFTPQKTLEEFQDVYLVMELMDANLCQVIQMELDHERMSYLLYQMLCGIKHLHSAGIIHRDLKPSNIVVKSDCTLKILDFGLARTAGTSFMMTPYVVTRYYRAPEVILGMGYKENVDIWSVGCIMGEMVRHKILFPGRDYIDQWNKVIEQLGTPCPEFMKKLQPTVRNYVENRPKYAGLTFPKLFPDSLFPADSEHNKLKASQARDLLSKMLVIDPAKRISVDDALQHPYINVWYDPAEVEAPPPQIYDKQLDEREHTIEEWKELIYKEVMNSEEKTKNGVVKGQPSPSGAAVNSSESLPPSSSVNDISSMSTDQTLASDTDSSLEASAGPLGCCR
Sequence of Mitogen-activated protein kinase 10 (Homo sapiens), P53779 [C154A] (P53779 whole entry C154A): as the sequence (P53779 whole entry, the tested form may be a part) above, with C154A counted along it
Sequence of Angiopoietin-1 receptor (Homo sapiens) (Q02763 whole entry): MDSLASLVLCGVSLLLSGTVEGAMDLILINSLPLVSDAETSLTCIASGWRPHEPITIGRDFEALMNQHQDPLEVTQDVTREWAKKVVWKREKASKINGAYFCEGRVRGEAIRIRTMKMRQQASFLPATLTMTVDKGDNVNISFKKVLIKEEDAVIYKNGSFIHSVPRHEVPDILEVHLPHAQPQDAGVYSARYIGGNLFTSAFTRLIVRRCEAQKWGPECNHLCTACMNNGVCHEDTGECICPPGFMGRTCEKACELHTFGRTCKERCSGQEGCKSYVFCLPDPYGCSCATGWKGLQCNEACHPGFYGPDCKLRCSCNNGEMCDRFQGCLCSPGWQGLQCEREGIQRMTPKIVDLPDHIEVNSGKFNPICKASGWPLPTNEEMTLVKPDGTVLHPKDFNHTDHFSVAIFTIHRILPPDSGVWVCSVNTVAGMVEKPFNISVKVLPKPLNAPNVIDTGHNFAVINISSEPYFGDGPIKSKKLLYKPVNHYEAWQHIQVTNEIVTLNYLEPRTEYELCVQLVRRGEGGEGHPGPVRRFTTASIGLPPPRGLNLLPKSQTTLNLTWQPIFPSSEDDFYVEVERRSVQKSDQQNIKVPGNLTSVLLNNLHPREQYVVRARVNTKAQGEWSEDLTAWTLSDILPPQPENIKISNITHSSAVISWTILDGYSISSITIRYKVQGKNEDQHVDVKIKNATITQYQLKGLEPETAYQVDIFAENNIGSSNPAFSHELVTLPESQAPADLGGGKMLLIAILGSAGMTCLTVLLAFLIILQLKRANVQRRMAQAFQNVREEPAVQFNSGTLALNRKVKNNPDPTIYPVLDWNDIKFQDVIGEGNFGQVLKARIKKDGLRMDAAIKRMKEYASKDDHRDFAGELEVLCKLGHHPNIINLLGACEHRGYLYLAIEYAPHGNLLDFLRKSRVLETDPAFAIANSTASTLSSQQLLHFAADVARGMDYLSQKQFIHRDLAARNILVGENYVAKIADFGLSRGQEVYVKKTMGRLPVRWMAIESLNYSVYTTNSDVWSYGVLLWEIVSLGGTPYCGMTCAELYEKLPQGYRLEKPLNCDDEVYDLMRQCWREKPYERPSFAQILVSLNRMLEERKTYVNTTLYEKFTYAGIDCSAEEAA
Sequence of Casein kinase I isoform delta (Homo sapiens) (P48730 whole entry, looked up, canonical isoform): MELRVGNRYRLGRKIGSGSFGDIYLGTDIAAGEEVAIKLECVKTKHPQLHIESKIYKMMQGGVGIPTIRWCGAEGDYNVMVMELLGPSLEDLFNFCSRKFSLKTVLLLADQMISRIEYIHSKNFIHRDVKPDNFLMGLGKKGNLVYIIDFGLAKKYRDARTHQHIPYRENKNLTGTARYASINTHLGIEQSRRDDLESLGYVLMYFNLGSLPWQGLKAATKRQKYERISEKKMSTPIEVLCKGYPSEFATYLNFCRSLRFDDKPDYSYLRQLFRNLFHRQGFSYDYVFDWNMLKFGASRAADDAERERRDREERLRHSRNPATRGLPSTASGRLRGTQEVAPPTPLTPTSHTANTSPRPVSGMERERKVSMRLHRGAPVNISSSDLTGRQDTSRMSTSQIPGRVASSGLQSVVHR
Sequence of MAP kinase-activated protein kinase 2 (Homo sapiens) (P49137 whole entry, looked up): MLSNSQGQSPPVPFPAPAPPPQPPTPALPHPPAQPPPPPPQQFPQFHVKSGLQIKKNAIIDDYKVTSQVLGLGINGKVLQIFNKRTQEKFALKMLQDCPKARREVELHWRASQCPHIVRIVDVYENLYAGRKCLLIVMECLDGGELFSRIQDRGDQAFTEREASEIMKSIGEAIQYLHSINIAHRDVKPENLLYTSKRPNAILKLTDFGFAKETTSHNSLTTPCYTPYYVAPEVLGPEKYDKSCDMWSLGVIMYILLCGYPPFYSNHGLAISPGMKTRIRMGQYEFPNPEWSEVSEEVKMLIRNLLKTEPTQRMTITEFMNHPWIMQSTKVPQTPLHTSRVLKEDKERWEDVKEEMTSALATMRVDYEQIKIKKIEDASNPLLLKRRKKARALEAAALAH

For `CSc1nc(-c2ccc(F)cc2)c(-c2ccnc(Nc3ccc(NC(=O)c4cccc(N)c4)cc3)c2)n1C`, the IC50 in data set [1] turned out to be 30 nM; in data set [2], 149 nM.
On the same counts, the results for `CCC(=O)Nc1ccc(C(=O)Nc2ccc(Nc3cc(-c4c(-c5ccc(F)cc5)nc(SC)n4C)ccn3)c(C)c2)cc1` are 25 nM and 22 nM.
On the same counts, the results for `C=CC(=O)Nc1ccc(C(=O)Nc2ccc(Nc3cc(-c4[nH]c(SC)nc4C)ccn3)cc2)cc1` are 200 nM and 5920 nM.
For `CSc1nc(-c2ccc(F)cc2)c(-c2ccnc(Nc3ccc(N)cc3)c2)[nH]1` the same measures were 24 nM and 17 nM.
On to `C=CC(=O)Nc1ccc(C(=O)Nc2cccc(Nc3cc(-c4c(-c5ccc(F)cc5)nc(SC)n4C)ccn3)c2)cc1`, for which the values for the half-maximal inhibitory concentration (IC50) in data set [1] and in data set [2] were 4 nM and 26 nM, respectively.
Regarding `C=CC(=O)Nc1cccc(C(=O)Nc2ccc(Nc3cc(-c4c(-c5ccc(F)cc5)nc(SC)n4C)ccn3)cc2)c1`, the Activity in data set [3], in data set [5] and in data set [7] was 30 to 50% each time. In addition, the metabolised at 3 h, 100 µM in data set [4] is 13%. Besides, the Drug metabolism result in data set [6] was “Metabolite detected”. In addition, the IC50 in data set [1] was determined as 0.3 nM; in data set [2], 36 nM. Further, the outcome in data set [8] was inactive.
With `CCC(=O)Nc1cccc(C(=O)Nc2ccc(Nc3cc(-c4c(-c5ccc(F)cc5)nc(SC)n4C)ccn3)cc2)c1`, the IC50 in data set [1] amounted to 23 nM; in data set [2] it was 126 nM.
On the same counts, the results for `C=CC(=O)Nc1cccc(C(=O)Nc2ccc(Nc3cc(-c4c(-c5ccc(F)cc5)nc(SC)n4C)ccn3)c(C)c2)c1` are 2 nM and 3 nM.
For `C=CC(=O)Nc1ccc(C(=O)Nc2ccc(Nc3cc(-c4c(-c5ccc(F)cc5)nc(SC)n4C)ccn3)c(C)c2)cc1`, the IC50 was found to be 8 nM in data set [1] and 35 nM in data set [2].
`C=CC(=O)Nc1cccc(C(=O)Nc2ccc(Nc3cc(-c4[nH]c(SC)nc4-c4ccc(F)cc4)ccn3)cc2)c1`: the IC50 came to 0.6 nM in data set [1] and 0.8 nM in data set [2].
Consider `C=CC(=O)Nc1ccc(C(=O)Nc2ccc(Nc3cc(-c4c(-c5ccc(F)cc5)nc(SC)n4C)ccn3)cc2)cc1`, for which the IC50 in data set [1] amounted to 10 nM; in data set [2], 47 nM. For the same molecule, in data set [8], the outcome was inactive.
In the case of `C=CC(=O)Nc1cccc(C(=O)Nc2cccc(Nc3cc(-c4c(-c5ccc(F)cc5)nc(SC)n4C)ccn3)c2)c1C`, the 50% inhibitory concentration (IC50) in data set [1] stood at 3 nM; in data set [2], 100 nM.
On the same counts, the results for `CCC(=O)Nc1cccc(C(=O)Nc2ccc(Nc3cc(-c4[nH]c(SC)nc4-c4ccc(F)cc4)ccn3)cc2)c1` are 2 nM and 4 nM.
For `CCC(=O)Nc1cccc(C(=O)Nc2ccc(Nc3cc(-c4[nH]c(SC)nc4C)ccn3)cc2)c1` the same measures were 253 nM and above 10000 nM.
For `C=CC(=O)Nc1ccc(C(=O)Nc2ccc(Nc3cc(-c4[nH]c(SC)nc4-c4ccc(F)cc4)ccn3)cc2)cc1` the same measures were 3 nM and 3 nM.
Take `CCC(=O)Nc1cccc(C(=O)Nc2ccc(Nc3cc(-c4c(-c5ccc(F)cc5)nc(SC)n4C)ccn3)cc2)c1C`: the IC50 stood at 17 nM in data set [1] and 38 nM in data set [2].
For `C=CC(=O)Nc1cccc(C(=O)Nc2cccc(Nc3cc(-c4c(-c5ccc(F)cc5)nc(SC)n4C)ccn3)c2)c1` the same measures were 3 nM and 217 nM.
On the same counts, the results for `CCC(=O)Nc1cccc(C(=O)Nc2cccc(Nc3cc(-c4c(-c5ccc(F)cc5)nc(SC)n4C)ccn3)c2)c1` are 175 nM and 241 nM.
For `C=CC(=O)Nc1cccc(C(=O)Nc2ccc(Nc3cc(-c4c(-c5ccc(F)cc5)nc(SC)n4C)ccn3)cc2)c1C` the same measures were 2 nM and 2 nM.
For `CCC(=O)Nc1ccc(C(=O)Nc2ccc(Nc3cc(-c4c(-c5ccc(F)cc5)nc(SC)n4C)ccn3)cc2)cc1`, the results for the half-maximal inhibitory concentration (IC50) in data set [1] and in data set [2] were 27 nM and 17 nM, respectively.

A word on the IC50: it is the point on the concentration scale where inhibition reaches its midpoint.

(Values after ChEMBL document CHEMBL4002589, “Tri- and Tetrasubstituted Pyridinylimidazoles as Covalent Inhibitors of c-Jun N-Terminal Kinase 3” (J Med Chem, 2017).)
